Source: ChEMBL document CHEMBL1153538, “Discovery of novel antileishmanial agents in an attempt to synthesize pentamidine-aplysinopsin hybrid molecule” (J Med Chem, 2009)
Values after ≈ are worked out from the molar mass of the structure shown. Active and inactive are the calls of the source. The calls are words filed in the database; no cut-off is given here.

Key:
J774.A1 [1] = test: Cytotoxicity against mouse J774A1 by MTT assay; assay type: cell-based
Method in brief: (§1)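 J774A.1 or KB cells were grown in RPMI with 10% FCS. Exponentially growing cells (1 × 10⁴/well) were exposed to a range of compound concentrations (DMSO stocks diluted in medium) for 72 h at 37 °C. MTT was added for 2 h, formazan was dissolved in DMSO, and absorbance was read at 544 nm. IC50 was the concentration giving 50% viability loss versus medium-only cells, estimated by template.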

Leishmania donovani [2] = test: Antileishmanial activity against Leishmania donovani MHOM/IN/Dd8 […] carrying firefly luciferase gene infected in mouse J774A1 cells assessed as relative luminescence unit at 10 ug/mL after 72 hrs; assay type: functional; details: for inhibition at 10 µg/mL: MHOM/IN/Dd8, J774.A1, 72 h; for inhibition: J774.A1
Leishmania donovani [3] = test: Antileishmanial activity against Leishmania donovani MHOM/IN/Dd8 amastigote carrying firefly luciferase gene infected in mouse J774A1 cells assessed as relative luminescence unit at 12.5 ug/mL after 72 hrs; assay type: functional; details: for inhibition: J774.A1
Method in brief: (§2)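 J774A.1 macrophages (1.5 × 10⁴/well) were seeded in RPMI-1640 with 10% FCS at 37 °C under CO₂. After 24 h they were infected with stationary-phase luciferase-expressing promastigotes (4 × 10³/well). The medium was then replaced with compound at 0.195-12.5 μg/mL for 72 h. Steady Glo luminescence (RLU) was read, and inhibition was calculated against untreated controls. IC50 values are the mean of two independent assays.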

Leishmania donovani [4] = test: Antileishmanial activity against Leishmania donovani MHOM/IN/Dd8 amastigote carrying firefly luciferase gene infected in mouse J774A1 cells assessed as relative luminescence unit at 10 ug/mL after 72 hrs; assay type: functional; details: MHOM/IN/Dd8, J774.A1, 72 h
[5] = Selectivity index, ratio of IC50 for Leishmania donovani MHOM/IN/Dd8 amastigote to IC50 for human KB cells
KB = test: Cytotoxicity against human KB cells by MTT assay; assay type: cell-based; method in brief: as §1
Leishmania donovani [6] = test: Antileishmanial activity against Leishmania donovani MHOM/IN/Dd8 amastigote carrying firefly luciferase gene infected in mouse J774A1 cells assessed as relative luminescence unit after 72 hrs; assay type: functional, organism-based; details: MHOM/IN/Dd8, J774.A1, 72 h; method in brief: as §2
J774.A1 [7] = test: Cytotoxicity against mouse J774A1 at 12.5 ug/mL by MTT assay; assay type: cell-based
Leishmania donovani [8] = test: Antileishmanial activity against Leishmania donovani MHOM/IN/Dd8 amastigote infected in golden hamster assessed as parasite reduction at 50 mg/kg, ip for 5 consecutive days; assay type: functional; parameters: scale not given: the % may be the effect or the level left; details: route intraperitoneal
Method in brief: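 Golden hamsters (40-45 g) were infected intracardially with 1 × 10⁷ amastigotes. Animals with +1 infection by spleen biopsy were randomized, 5-6 per sample. Intraperitoneal dosing started 2 days after biopsy and ran for 5 consecutive days. Biopsies taken 7 days after the last dose were Giemsa-stained and counted. Percentage inhibition was corrected for initial burden and the rise in untreated controls.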

Leishmania donovani [9] = test: Ratio of drug to pentamidine for antileishmanial activity against Leishmania donovani MHOM/IN/Dd8 in mouse J774A1 cells by intracellular amastigote assay; assay type: functional, J774.A1

Row | Compound | IC50 (J774.A1 [1]) [µg/mL] | inhibition at 10 µg/mL (Leishmania donovani [2]) [%] | inhibition (Leishmania donovani [3]) | also measured
1 | CSC1=N/C(=C\c2cn(CCCCCOc3ccc(C#N)cc3)c3ccccc23)C(=O)N1C | > 100 | 63.2 | – | –
2 | O=C1NC(=S)N/C1=C\c1cn(CCCCCN2CCN(c3ccccc3)CC2)c2ccccc12 | > 100 | 88.3 | inactive | –
3 | Nc1cc(OCCCCCn2cc(/C=C3\NC(=S)NC3=O)c3ccccc32)ccn1 | – | – | – | inhibition at 10 µg/mL (Leishmania donovani [4]): 32.2%
4 | N#Cc1ccc(OCCCCCn2cc(/C=C3\NC(=N)NC3=O)c3ccccc32)cc1 | – | – | – | inhibition at 10 µg/mL (Leishmania donovani [4]): 0%
5 | O=C1N/C(=N\Cc2ccccc2)N/C1=C\c1c[nH]c2ccccc12 | – | – | inactive | inhibition (Leishmania donovani [2]): inactive
6 | N#Cc1ccc(OCCCCn2cc(/C=C3\NC(=S)NC3=O)c3ccccc32)cc1 | > 100 | 58.8 | – | –
7 | N#Cc1ccc(OCCCCCn2cc(/C=C3\NC(=S)NC3=O)c3cccnc32)cc1 | – | – | – | inhibition at 10 µg/mL (Leishmania donovani [4]): 97%; Ratio IC50 [5]: 28.6; IC50 (KB): 187 µM; IC50 (Leishmania donovani [6]): 6.5 µM
8 | O=C1NC(=S)N/C1=C\c1cn(CCCCCOc2ccccc2)c2ccccc12 | > 100 | 40.7 | – | –
9 | CSC1=N/C(=C\c2cn(CCCCCOc3ccc(C#N)cc3)c3ccccc23)C(=O)N1 | > 100 | 75.4 | – | –
10 | N=C(N)c1ccc(OCCCCCOc2ccc(C(=N)N)cc2)cc1.O=S(=O)(O)CCO | – | – | – | Ratio IC50 [5]: <1; IC50 (KB): 2.7 µM; IC50 (Leishmania donovani [6]): 20.4 µM
11 | N#Cc1ccc(OCCCCCn2cc(/C=C3\N/C(=N/c4ccccc4)NC3=O)c3ccccc32)cc1 | – | 92.8 | inactive | –
12 | COc1ccc(C/N=C2\NC(=O)/C(=C/c3c[nH]c4ccccc34)N2)cc1OC | – | – | inactive | inhibition (Leishmania donovani [2]): inactive
13 | NC(=O)c1ccc(OCCCCCn2cc(/C=C3\NC(=S)NC3=O)c3ccccc32)cc1 (mixture of isomers) | – | – | – | inhibition at 10 µg/mL (Leishmania donovani [4]): 48.9%
14 | N#Cc1ccc(OCCCCCn2cc(/C=C3\NC(=O)NC3=O)c3ccccc32)cc1 | 33 (≈ 79.6 µM) | – | inactive | inhibition (Leishmania donovani [2]): inactive
15 | N#Cc1ccc(OCCCCCn2cc(/C=C3\NC(=S)NC3=O)c3ccccc32)cc1 | – | 95.1 | – | Activity (J774.A1 [7]): Non-toxic; IC50 (Leishmania donovani [6]): 18.2 µM; inhibition at 12.5 µg/mL (Leishmania donovani [3]; MHOM/IN/Dd8, J774.A1, 72 h): 62%; Activity (Leishmania donovani [8]): 62.1%
16 | N#Cc1ccc(OCCCCCn2cc(C=O)c3ccccc32)cc1 | – | – | inactive | inhibition (Leishmania donovani [2]): inactive
17 | N/C(=N\O)c1ccc(OCCCCCn2cc(/C=C3\NC(=S)NC3=O)c3ccccc32)cc1 (mixture of isomers) | – | – | – | inhibition at 10 µg/mL (Leishmania donovani [4]): 0%
18 | CN1C(=S)NC(=O)/C1=C\c1cn(CCCCCOc2ccc(C#N)cc2)c2ccccc12 | 14.8 (≈ 33.3 µM) | 46.4 | – | –
19 | N#Cc1ccc(OCCCCCCn2cc(/C=C3\NC(=S)NC3=O)c3ccccc32)cc1 | 2.3 (≈ 5.17 µM) | 71.3 | – | –
20 | CCCC/N=C1\NC(=O)/C(=C/c2cn(CCCCCOc3ccc(C#N)cc3)c3ccccc23)N1 | – | 88 | inactive | –
21 | COc1ccc(C/N=C2\NC(=O)/C(=C/c3cn(CCCCCOc4ccc(C#N)cc4)c4ccccc34)N2)cc1OC | – | 93.7 | inactive | –
22 | N#Cc1ccc(OCCCCCn2cc(/C=C3\NC(=S)NC3=O)c3cc(Br)ccc32)cc1 (mixture of isomers) | – | – | – | inhibition at 10 µg/mL (Leishmania donovani [4]): 12.6%
23 | O=C1NC(=S)N/C1=C\c1c[nH]c2ccccc12 | – | – | inactive | inhibition (Leishmania donovani [2]): inactive
24 | N#Cc1ccc(OCCCCCn2cc(/C=C3\N/C(=N/Cc4ccccc4)NC3=O)c3ccccc32)cc1 | – | 93.9 | inactive | –
25 | CN1C(=S)NC(=O)/C1=C\c1cn(CCCCCOc2ccc(/C(N)=N/O)cc2)c2ccccc12 | – | 88.2 | – | inhibition at 10 µg/mL (Leishmania donovani [4]): 99.3%; fold change (FC) (Leishmania donovani [9]): 10; Ratio IC50 [5]: 53.4; IC50 (KB): 108 µM; IC50 (Leishmania donovani [6]): 2 µM
